Measured values from different studies.
pEC50, pIC50: −log10 of the molar value. In brackets after ≈: the same amount, converted by molar mass.

Structure (SMILES)	tested on	test	test system	conditions	measurement	result
C[C@]1(O)CC[C@@]2(C)[C@@H](CC[C@@H]3[C@@H]2CC[C@]2(C)[C@@H]([N+](=O)[O-])CC[C@@H]32)C1		6 Hz seizures	mouse	intraperitoneal	ED50	> 100 mg/kg
c1csc(-c2nnc3sc(Cc4ccc5c(c4)CCCC5)nn23)c1	Plasmodium falciparum	parasite growth, SYBR Green	3D7	72 h	pEC50	< 4.90
CO[C@H]1/C=C/O[C@@]2(C)Oc3c(C)c(O)c4c(O)c(c(/C=N/N5CCN(C)CC5)c(O)c4c3C2=O)NC(=O)/C(C)=C\C=C\[C@H](C)[C@H](O)[C@@H](C)[C@@H](O)[C@@H](C)[C@H](OC(C)=O)[C@@H]1C	Mycolicibacterium aurum	microbial growth, agar dilution			MIC	0.78 µg/mL (≈ 0.948 µM)
CC(C(=O)NOCc1ccccc1)c1cccc(C(OC(=O)NOCc2ccccc2)c2ccccc2)c1 (stereo not drawn)	FM3A	cell growth or viability		48 h	pIC50	4.96
Cc1sc(CNCCCNc2cc(=O)c3ccccc3[nH]2)c(I)c1C	Plasmodium falciparum	parasite growth, SYBR Green	3D7		pEC50	6.47
CC(C(=O)NCc1ccccc1)c1cccc(C(OC(=O)NCc2ccccc2)c2ccccc2)c1 (stereo not drawn)	FM3A	cell growth or viability		48 h	pIC50	4.85
Nc1ccc(C(=O)O)c(O)c1	Mycobacterium tuberculosis variant bovis	microbial growth	BCG		MIC	0.125 µg/mL (≈ 0.816 µM)
CONC(=O)OC(c1ccccc1)c1cccc(C(C)C(=O)NOC)c1 (stereo not drawn)	FM3A	cell growth or viability		48 h	pIC50	5.00
CCCCCCCCCCOc1cc2c(O)c(C(=O)OCC)cnc2cc1OCC	Plasmodium falciparum	parasite growth, SYBR Green	DD2	blood stage	pIC50	> 8.24
CCc1nc2nc(C)cc(Nc3cc(C)cc(C)c3)n2n1	Plasmodium falciparum	parasite growth, SYBR Green	3D7		pEC50	7.02
Cc1cc(NC2Cc3cc(F)c(F)cc3C2)n2nc(C(C)(F)F)nc2n1	Plasmodium falciparum	parasite growth	HB3	drug-resistant strain, blood stage	pEC50	7.68
Cc1nc(Nc2ccc(C)c(Cl)c2)c2c(C)noc2n1	Plasmodium falciparum	parasite growth, SYBR Green	3D7		pEC50	6.47
C[C@]12CC[C@@H](O)C[C@@H]1CC[C@@H]1[C@@H]2CC[C@]2(C)[C@@H]([N+](=O)[O-])CC[C@@H]12		6 Hz seizures	mouse	intraperitoneal	ED50	5.3 mg/kg
CCN(CC)CCCC(C)Nc1ccnc2cc(Cl)ccc12 (stereo not drawn)	Plasmodium falciparum	parasite growth	D6	blood stage	IC50	0.014 µg/mL
CC(=O)c1c(Cc2ccccc2Cl)c[nH]c1C	Plasmodium falciparum	parasite growth, SYBR Green	3D7		pEC50	6.85
